In ChEMBL document CHEMBL3774374, “The Effect of Small Molecules on Sterol Homeostasis: Measuring 7-Dehydrocholesterol in Dhcr7-Deficient Neuro2a Cells and Human Fibroblasts” (J Med Chem, 2016):
The source made the active and inactive calls. The calls are words filed in the database; no cut-off is given here.

Assays:
[1] = test system: N2a; test: Increase in lanosterol levels in Dhcr7-deficient mouse Neuro2a cells at 1 uM by LC-MS analysis; format: functional, cell-based
Procedure, shortened: (§1)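 Dhcr7-deficient Neuro2a cells (13000/well, 0.5% FBS medium) on predeposited compound, 24 h at 37 °C. Hoechst-stained and imaged to count cells. Lysed in methanol containing isotope-labelled sterol standards, derivatized with PTAD 20 min at RT, then isocratic C18 UPLC-MS/SRM. Remaining extract silylated with BSTFA for GC-MS, quantified against d7-cholesterol. Follow-up runs in triplicate.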

[2] = test system: Fibroblast; test: Increase in lanosterol levels in human SLOS fibroblasts at 1 uM by LC-MS/GC-MS analysis; format: functional, cell-based
Procedure, shortened: (§2)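 SLOS patient skin fibroblasts (passage 8–20) grown in 96-well plates in delipidated serum with compound for 5 days; three different SLOS lines. Sterols quantified by PTAD-derivatized UPLC-MS plus GC-MS; 7-DHC expressed as percentage of untreated cells.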

[3] = molecular target: T1, Delta(24)-sterol reductase (Mus musculus) (UniProt Q8VCH6); test: Inhibition of DR24 in Dhcr7-deficient mouse Neuro2a cells assessed as increase in lanosterol levels at 100 nM by LC-MS/GC-MS analysis; format: cell-based
T1 sequence (whole entry): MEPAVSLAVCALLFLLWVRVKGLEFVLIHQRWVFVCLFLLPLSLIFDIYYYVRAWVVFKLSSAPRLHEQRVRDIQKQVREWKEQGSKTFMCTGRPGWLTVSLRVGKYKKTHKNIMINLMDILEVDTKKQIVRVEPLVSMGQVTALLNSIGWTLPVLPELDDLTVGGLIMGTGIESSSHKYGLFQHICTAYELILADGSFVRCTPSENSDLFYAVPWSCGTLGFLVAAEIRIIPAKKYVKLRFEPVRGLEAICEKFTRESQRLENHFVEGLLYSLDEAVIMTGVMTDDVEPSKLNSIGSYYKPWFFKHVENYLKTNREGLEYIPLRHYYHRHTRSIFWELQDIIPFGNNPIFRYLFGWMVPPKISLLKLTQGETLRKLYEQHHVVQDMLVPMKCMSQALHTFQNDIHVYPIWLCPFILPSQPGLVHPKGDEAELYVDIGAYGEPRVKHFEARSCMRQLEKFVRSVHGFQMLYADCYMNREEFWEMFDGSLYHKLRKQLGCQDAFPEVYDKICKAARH
Procedure, shortened: (§3)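 Follow-up (verification) assay in 96-well plates, run as the 384-well screen, in triplicate, at varying compound concentrations. Cells counted by Hoechst imaging, washed with PBS, then lysed in MeOH with BHT/TPP and isotope standards (d7-Chol, d7-7-DHC, 13C3-Des, 13C3-Lan). Sterols derivatised with PTAD for 20 min at RT and quantified by C18 UPLC-MS (SRM). Remaining sample silylated with BSTFA and run on GC-MS, quantified against d7-Chol.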

[4] = test system: N2a; test: Change in cholesterol level in Dhcr7-deficient mouse Neuro2a cells at 100 nM by LC-MS/GC-MS analysis; format: functional, cell-based; procedure, shortened: as §3
[5] = molecular target: T1, Delta(24)-sterol reductase (Mus musculus); test: Inhibition of DR24 in Dhcr7-deficient mouse Neuro2a cells assessed as decrease in 7-DHC levels at 1 uM by LC-MS/GC-MS analysis; format: cell-based; procedure, shortened: as §1
[6] = molecular target: T1, Delta(24)-sterol reductase (Mus musculus); test: Inhibition of DR24 in Dhcr7-deficient mouse Neuro2a cells assessed as increase in desmosterol levels at 100 nM by LC-MS/GC-MS analysis; format: cell-based; procedure, shortened: as §3
[7] = molecular target: T1, Delta(24)-sterol reductase (Mus musculus); test: Inhibition of C-24 reductase in Dhcr7-deficient mouse Neuro2a cells assessed as increase in zymosterol levels at 1 uM by LC-MS/GC-MS analysis; format: cell-based; procedure, shortened: as §1
[8] = molecular target: T2, 3-beta-hydroxysteroid-Delta(8),Delta(7)-isomerase (Mus musculus) (UniProt P70245); test: Inhibition of delta 8-7 isomerase in Dhcr7-deficient mouse Neuro2a cells assessed as decrease in 7-DHC levels at 1 uM by LC-MS/GC-MS analysis; format: cell-based; procedure, shortened: as §1
T2 sequence (whole entry): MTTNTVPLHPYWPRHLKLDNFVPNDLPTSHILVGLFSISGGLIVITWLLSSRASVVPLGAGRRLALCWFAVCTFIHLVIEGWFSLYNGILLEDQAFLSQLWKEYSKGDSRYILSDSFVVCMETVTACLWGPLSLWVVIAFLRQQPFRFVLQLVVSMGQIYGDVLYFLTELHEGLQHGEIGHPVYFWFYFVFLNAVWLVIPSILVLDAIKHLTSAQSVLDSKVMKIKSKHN

[9] = molecular target: T1, Delta(24)-sterol reductase (Mus musculus); test: Inhibition of C-24 reductase in Dhcr7-deficient mouse Neuro2a cells assessed as increase in desmosterol levels at 1 uM by LC-MS/GC-MS analysis; format: cell-based; procedure, shortened: as §1
[10] = molecular target: T1, Delta(24)-sterol reductase (Mus musculus); test: Inhibition of DR24 in mouse Neuro2a cells assessed as decrease in 7-DHC levels at 1 uM by LC-MS/GC-MS analysis; format: cell-based
Procedure, shortened: (§4)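 Control Neuro2a cells (10000/well, 0.5% FBS) on compound, 24 h. Hoechst cell count, then methanol lysis with labelled standards (d7-7-DHC, 13C3-desmosterol, 13C3-lanosterol), PTAD derivatization 20 min at RT, UPLC-MS SRM. GC-MS of silylated extract for further sterols.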

[11] = molecular target: T2, 3-beta-hydroxysteroid-Delta(8),Delta(7)-isomerase (Mus musculus); test: Inhibition of delta 8-7 isomerase in mouse Neuro2a cells assessed as decrease in 7-DHC levels at 1 uM by LC-MS/GC-MS analysis; format: cell-based; procedure, shortened: as §4
[12] = molecular target: 3-beta-hydroxysteroid-Delta(8),Delta(7)-isomerase (Homo sapiens) (UniProt Q15125); test: Inhibition of delta 8-7 isomerase in human SLOS fibroblasts assessed as decrease in 7-DHC levels at 10 nM after 5 days by LC-MS/GC-MS analysis; procedure, shortened: as §2
Chain of 3-beta-hydroxysteroid-Delta(8),Delta(7)-isomerase (Homo sapiens) (Q15125 whole entry): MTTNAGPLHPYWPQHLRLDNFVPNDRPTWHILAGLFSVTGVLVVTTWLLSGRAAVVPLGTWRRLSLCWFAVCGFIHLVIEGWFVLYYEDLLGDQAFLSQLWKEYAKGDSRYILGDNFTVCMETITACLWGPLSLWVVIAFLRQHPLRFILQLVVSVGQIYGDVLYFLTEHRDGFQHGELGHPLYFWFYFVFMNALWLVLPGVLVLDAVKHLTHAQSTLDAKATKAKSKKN

[13] = Cytotoxicity against human SLOS fibroblasts at 5 uM after 5 days by Cell Titer assay; format: cell-based; settings: fibroblast, 120 h
[14] = test system: Fibroblast; test: Decrease in cholesterol levels in human SLOS fibroblasts at 10 nM after 5 days by LC-MS/GC-MS analysis; format: functional, cell-based; procedure, shortened: as §2
[15] = molecular target: T3, Delta(24)-sterol reductase (Homo sapiens) (UniProt Q15392); test: Inhibition of DR24 in human SLOS fibroblasts assessed as decrease in 7-DHC levels at 10 nM after 5 days by LC-MS/GC-MS analysis; procedure, shortened: as §2
T3 sequence (whole entry): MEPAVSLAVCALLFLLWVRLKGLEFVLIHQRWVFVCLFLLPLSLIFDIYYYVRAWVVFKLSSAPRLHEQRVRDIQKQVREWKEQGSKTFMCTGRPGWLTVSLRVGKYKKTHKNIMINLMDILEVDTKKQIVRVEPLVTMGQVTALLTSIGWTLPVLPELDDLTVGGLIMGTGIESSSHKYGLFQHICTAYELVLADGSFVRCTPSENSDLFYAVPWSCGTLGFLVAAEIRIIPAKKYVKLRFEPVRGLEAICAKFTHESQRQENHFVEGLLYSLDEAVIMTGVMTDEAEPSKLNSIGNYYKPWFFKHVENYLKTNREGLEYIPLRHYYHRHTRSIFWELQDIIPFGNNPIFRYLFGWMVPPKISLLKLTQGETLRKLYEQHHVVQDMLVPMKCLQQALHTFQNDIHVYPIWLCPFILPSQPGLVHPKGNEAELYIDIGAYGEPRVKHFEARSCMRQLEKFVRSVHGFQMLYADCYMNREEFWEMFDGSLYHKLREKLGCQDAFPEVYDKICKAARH

[16] = molecular target: T2, 3-beta-hydroxysteroid-Delta(8),Delta(7)-isomerase (Mus musculus); test: Inhibition of delta 8-7 isomerase in Dhcr7-deficient mouse Neuro2a cells assessed as decrease in 7-DHC levels at 200 nM after 24 hrs by LC-MS analysis; format: cell-based
Procedure, shortened: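 384-well screen: Dhcr7-deficient Neuro2a cells (13000/well) dispensed in 0.5% FBS medium onto predeposited compound (five wells each at 20 and 200 nM) and incubated 24 h at 37 °C. Nuclei Hoechst-stained and counted by automated imaging. Cells lysed in MeOH with deuterated and 13C standards, then derivatised with PTAD for 20 min at RT. 7-DHC measured by isocratic UPLC-MS (SRM) and expressed as pg per cell; DMSO wells served as controls.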

[17] = molecular target: T1, Delta(24)-sterol reductase (Mus musculus); test: Inhibition of DR24 in Dhcr7-deficient mouse Neuro2a cells assessed as decrease in 7-DHC levels at 200 nM after 24 hrs by LC-MS analysis; format: cell-based
Procedure, shortened: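 384-well screen: Dhcr7-deficient Neuro2a cells (13000/well, 0.5% FBS) with compound at 20 or 200 nM (five wells each), 24 h at 37 °C. Cells counted after Hoechst imaging, then methanol lysis with d7-7-DHC standard, PTAD derivatization 20 min at RT, UPLC-MS SRM (7-DHC 560→365). Read-out is pg 7-DHC per cell.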

Compound: CC(=O)O[C@@]1(C(C)=O)CC[C@H]2[C@H]3C=C(C)C4=CC(=O)CC[C@]4(C)[C@H]3CC[C@@]21C
- Activity [1]: Active
- Activity [2]: Active

Compound: CCC(COC(=O)c1cc(OC)c(OC)c(OC)c1)(c1ccccc1)N(C)C (configuration not stated)
- inhibition [3]: Active
- Activity [4]: inactive
- inhibition [5]: Active
- inhibition [6]: Active

Compound: Oc1ccc2c(c1)CC[C@H](c1ccccc1)[C@@H]2c1ccc(OCCN2CCCC2)cc1
- inhibition [5]: Active
- inhibition [7]: Active
- inhibition [8]: Active
- inhibition [9]: Active
- Decrease in 7-DHC levels (active/inactive call) [10]: Active
- Activity (decrease in 7-DHC levels) [11]: Active

Compound: Cc1c(-c2ccc(O)cc2)n(Cc2ccc(OCCN3CCCCCC3)cc2)c2ccc(O)cc12 [BAZEDOXIFENE]
- inhibition [12]: Active
- Activity [13]: Toxic
- inhibition [5]: Active
- Activity [14]: inactive
- inhibition [8]: Active
- inhibition [15]: Active
- inhibition [16]: Active
- Decrease in 7-DHC levels (active/inactive call) [10]: Active
- inhibition [17]: Active
- Activity (decrease in 7-DHC levels) [11]: Active
